Data: ChEMBL document CHEMBL4229559, “Synthesis toward Bivalent Ligands for the Dopamine D2 and Metabotropic Glutamate 5 Receptors” (J Med Chem, 2018)

Legend:
D(2) dopamine receptor [1] = target: T1, D(2) dopamine receptor (Homo sapiens, UniProt P14416); assay: Displacement of [3H]-Raclopride from recombinant human dopamine D2 receptor expressed in HEK293T cell membranes co-expressing mGluR5a (unknown origin) after 1 hr by liquid scintillation counting
How it was run: (§1)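 Membranes (20 µg) from HEK293T cells stably expressing D2R, or D2R with mGluR5. Incubated with 2.0 nM [3H]raclopride and unlabeled ligand (0.1 nM-10 µM) for 1 h at 37 °C in 50 mM Tris-HCl pH 7.4 containing NaCl, KCl, MgCl2, CaCl2 and EDTA. Nonspecific binding defined with 1 µM haloperidol. Counted by scintillation; Ki by Cheng-Prusoff; three independent assays.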

[2] = target: T2, D(2) dopamine receptor/Metabotropic glutamate receptor 5 (Homo sapiens, UniProt P14416+P41594); assay: Agonist activity at human dopamine D2 receptor /mGluR5a (unknown origin) expressed in HEK293T cells assessed as reduction in forskolin-induced cAMP accumulation preincubated for 15 mins followed by forskolin addition by GloSensor-based assay; assay type: functional, cell-based
D(2) dopamine receptor [3] = target: T1, D(2) dopamine receptor; assay: Agonist activity at human dopamine D2 receptor expressed in HEK293T cells assessed as reduction in forskolin-induced cAMP accumulation preincubated for 15 mins followed by forskolin addition by GloSensor-based assay; assay type: functional, cell-based
D(2) dopamine receptor [4] = target: T1, D(2) dopamine receptor; assay: Displacement of [3H]-Raclopride from recombinant human dopamine D2 receptor expressed in HEK293T cell membranes after 1 hr by liquid scintillation counting; how it was run: as §1
[5] = target: T3, Metabotropic glutamate receptor 5 (Homo sapiens, UniProt P41594); assay: Displacement of [3H]MPEP from recombinant mGluR5a (unknown origin) expressed in HEK293T cell membranes co-expressing human dopamine D2 receptor after 1 hr by liquid scintillation counting
How it was run: (§2)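 Membranes (20 µg) from cells stably expressing mGluR5, with or without D2R. Incubated with 3.0 nM [3H]MPEP and unlabeled ligand (0.1 nM-100 µM) in 50 mM Tris-HCl/2 mM MgCl2, pH 7.4, for 1 h at 25 °C. Nonspecific binding defined with 10 µM MPEP. Filtration and scintillation counting; Ki via Cheng-Prusoff; three independent assays in duplicate.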

[6] = target: T3, Metabotropic glutamate receptor 5; assay: Antagonist activity at mGluR5 (unknown origin) expressed in HEK293T cells assessed as inhibition of L-Glu-induced MAPK phosphorylation preincubated for 30 mins followed by agonist stimulation for 10 mins by Western blot analysis; assay type: functional, cell-based
How it was run: (§3)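 Cells stably expressing mGluR5 alone or with D2R, seeded at 400,000 per well, serum-starved overnight at about 70% confluence. Ligand pretreatment at 1 nM-10 µM for 30 min at 37 °C, then 10 µM L-glutamate for 7-10 min. RIPA lysates run on western blot; phospho-p44/42 MAPK signal normalized to total p44/42 MAPK. Mean ± SEM of three independent experiments.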

[7] = target: T2, D(2) dopamine receptor/Metabotropic glutamate receptor 5; assay: Antagonist activity at human dopamine D2 receptor /mGluR5a (unknown origin) expressed in HEK293T cells assessed as inhibition of L-Glu-induced MAPK phosphorylation preincubated for 30 mins followed by agonist stimulation for 10 mins by Western blot analysis; assay type: cell-based; how it was run: as §3
[8] = target: T3, Metabotropic glutamate receptor 5; assay: Displacement of [3H]MPEP from recombinant mGluR5 (unknown origin) expressed in HEK293T cell membranes after 1 hr by liquid scintillation counting; how it was run: as §2

T2 sequence (P14416 whole entry): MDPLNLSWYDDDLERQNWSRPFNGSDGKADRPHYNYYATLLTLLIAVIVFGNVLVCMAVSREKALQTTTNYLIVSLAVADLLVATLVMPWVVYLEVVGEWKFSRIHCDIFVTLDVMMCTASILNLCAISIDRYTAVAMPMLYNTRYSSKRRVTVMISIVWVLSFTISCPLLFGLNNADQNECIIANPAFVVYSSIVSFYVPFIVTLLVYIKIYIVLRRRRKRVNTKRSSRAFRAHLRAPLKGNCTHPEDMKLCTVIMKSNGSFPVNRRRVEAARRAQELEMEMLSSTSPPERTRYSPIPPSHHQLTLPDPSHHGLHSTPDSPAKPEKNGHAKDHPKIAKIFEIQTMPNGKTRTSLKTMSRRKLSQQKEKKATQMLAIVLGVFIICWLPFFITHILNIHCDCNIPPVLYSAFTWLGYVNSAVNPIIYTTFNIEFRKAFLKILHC
T2 sequence (P41594 whole entry): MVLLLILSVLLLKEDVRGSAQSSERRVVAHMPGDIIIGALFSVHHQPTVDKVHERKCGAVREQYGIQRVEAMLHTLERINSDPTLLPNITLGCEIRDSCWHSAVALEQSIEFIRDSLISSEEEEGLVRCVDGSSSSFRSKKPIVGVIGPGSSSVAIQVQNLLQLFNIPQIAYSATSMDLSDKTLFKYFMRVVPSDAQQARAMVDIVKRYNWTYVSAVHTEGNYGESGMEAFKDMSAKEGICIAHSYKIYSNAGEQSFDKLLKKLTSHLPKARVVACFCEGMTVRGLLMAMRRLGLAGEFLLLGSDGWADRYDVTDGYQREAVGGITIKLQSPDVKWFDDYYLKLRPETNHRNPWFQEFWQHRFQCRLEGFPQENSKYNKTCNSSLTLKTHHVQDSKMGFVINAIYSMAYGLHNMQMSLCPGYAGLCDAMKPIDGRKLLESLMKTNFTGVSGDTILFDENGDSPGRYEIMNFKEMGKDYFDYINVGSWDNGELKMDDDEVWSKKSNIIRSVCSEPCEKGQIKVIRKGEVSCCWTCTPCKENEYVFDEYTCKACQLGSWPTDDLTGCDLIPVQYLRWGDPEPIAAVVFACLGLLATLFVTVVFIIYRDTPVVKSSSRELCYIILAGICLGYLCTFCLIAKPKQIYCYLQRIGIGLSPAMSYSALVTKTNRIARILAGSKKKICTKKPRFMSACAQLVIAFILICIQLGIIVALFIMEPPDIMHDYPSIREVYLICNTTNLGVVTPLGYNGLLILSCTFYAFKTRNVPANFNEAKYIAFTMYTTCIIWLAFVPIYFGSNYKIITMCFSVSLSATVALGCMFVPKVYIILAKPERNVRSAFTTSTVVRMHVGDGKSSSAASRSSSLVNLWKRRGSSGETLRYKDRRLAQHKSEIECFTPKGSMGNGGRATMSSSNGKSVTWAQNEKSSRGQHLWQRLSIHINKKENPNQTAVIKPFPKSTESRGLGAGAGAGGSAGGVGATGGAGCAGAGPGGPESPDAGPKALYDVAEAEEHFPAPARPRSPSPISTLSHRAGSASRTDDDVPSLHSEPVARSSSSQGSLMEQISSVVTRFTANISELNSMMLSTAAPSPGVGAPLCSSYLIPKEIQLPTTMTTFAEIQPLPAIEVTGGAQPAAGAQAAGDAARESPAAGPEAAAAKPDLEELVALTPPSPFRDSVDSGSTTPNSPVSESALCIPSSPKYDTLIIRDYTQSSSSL
T1 sequence (P14416 whole entry): as the sequence (P14416 whole entry) above
T3 sequence (P41594 whole entry): as the sequence (P41594 whole entry) above

| Ki (D(2) dopamine receptor [1]) | EC50 [2] | EC50 (D(2) dopamine receptor [3]) | Ki (D(2) dopamine receptor [4]) | Ki [5] | EC50 ([2]; read-out: EC50) | IC50 [6] | EC50 (D(2) dopamine receptor [3]; read-out: EC50) | IC50 [7] | Ki [8] | Structure (SMILES) |
| --- | --- | --- | --- | --- | --- | --- | --- | --- | --- | --- |
| 45 nM |  |  | 132 nM | 1300 nM |  | 110 nM |  | 1800 nM | 1000 nM | COc1cc(CN2CCN(c3ccccc3OC)CC2)ccc1OCc1cn(CCCCCCCCN(C)CCCCCNC(=O)COc2cncc(C#Cc3csc(C)n3)c2)nn1 |
| 186 nM |  |  | 352 nM |  |  | 900 nM |  |  |  | COc1cc(CN2CCN(c3ccccc3OC)CC2)ccc1OCc1cn(CCOCCOCCOCCOCCOCCNC(=O)COc2cccc(C#Cc3csc(C)n3)c2)nn1 |
| 115 nM |  |  | 303 nM |  |  | 450 nM |  |  |  | COc1cc(CN2CCN(c3ccccc3OC)CC2)ccc1OCc1cn(CCCCCCCCCCN(C)CCCCCNC(=O)COc2cncc(C#Cc3csc(C)n3)c2)nn1 |
| 251 nM |  |  | 438 nM |  |  | 1200 nM |  |  |  | COc1cc(CN2CCN(c3ccccc3OC)CC2)ccc1OCc1cn(CCOCCOCCOCCNC(=O)COc2cccc(C#Cc3csc(C)n3)c2)nn1 |
| 142 nM |  |  | 295 nM |  | 20 nM | 1600 nM | 7.6 nM |  |  | CCCN(CCc1ccc(NC(=O)CCc2cn(CCCCCCNC(=O)COc3cncc(C#Cc4csc(C)n4)c3)nn2)cc1)C1CCc2c(O)cccc2C1 (stereo unspecified) |
| 94 nM |  |  | 147 nM |  |  | 240 nM |  |  |  | COc1cc(CN2CCN(c3ccccc3OC)CC2)ccc1OCc1cn(CCCCCCCCN(C)CCCCCNC(=O)COc2cccc(C#Cc3csc(C)n3)c2)nn1 |
| 252 nM |  |  | 398 nM |  |  | 310 nM |  |  |  | COc1cc(CN2CCN(c3ccccc3OC)CC2)ccc1OCc1cn(CCCCCCCCCCN(C)CCCCCNC(=O)COc2cccc(C#Cc3csc(C)n3)c2)nn1 |

Second part, the compound before the results:

| Structure (SMILES) | Ki (D(2) dopamine receptor [1]) | EC50 [2] | EC50 (D(2) dopamine receptor [3]) | Ki (D(2) dopamine receptor [4]) | Ki [5] | EC50 ([2]; read-out: EC50) | IC50 [6] | EC50 (D(2) dopamine receptor [3]; read-out: EC50) | IC50 [7] | Ki [8] |
| --- | --- | --- | --- | --- | --- | --- | --- | --- | --- | --- |
| C#CCOc1ccc(CN2CCN(c3ccccc3OC)CC2)cc1OC | 69 nM | Not Active | Not Active | 77 nM |  |  |  |  |  |  |
| CCCN(CCc1ccc(NC(=O)CCc2cn(CCCCCCCCN(C)CCCCCNC(=O)COc3cncc(C#Cc4csc(C)n4)c3)nn2)cc1)C1CCc2c(O)cccc2C1 (stereo unspecified) | 13 nM |  |  | 50 nM | 1100 nM | 1.5 nM | 170 nM | 3.3 nM | 620 nM | 2300 nM |
| C#CCCC(=O)Nc1ccc(CCN(CCC)C2CCc3c(O)cccc3C2)cc1 (stereo unspecified) | 19 nM |  |  | 17 nM |  | 6.5 nM |  | 3 nM |  |  |
| Cc1nc(C#Cc2cncc(OCC(=O)NCCCCCN(C)CCCCCCCCN=[N+]=[N-])c2)cs1 |  |  |  |  | 5700 nM |  | 2600 nM |  | 4500 nM | 5800 nM |
| CCCN(CCc1ccc(NC(=O)CCc2cn(CCCCCCCCCCN(C)CCCCCNC(=O)COc3cncc(C#Cc4csc(C)n4)c3)nn2)cc1)C1CCc2c(O)cccc2C1 (stereo unspecified) | 171 nM |  |  | 79 nM |  | 32 nM | 320 nM | 5.5 nM |  |  |
